Measured values taken from ChEMBL document CHEMBL4368872, “Synthesis and anticonvulsant activity of phenoxyacetyl derivatives of amines, including aminoalkanols and amino acids” (Medchemcomm, 2018).
The source made the active and inactive calls. The calls are words filed in the database; no cut-off is given here.

Columns and labels:
Mus musculus [1] = assay: Anticonvulsant activity in CF-1 mouse assessed as protection against 44 mA current-induced seizure at 40 to 80 mg/kg, ip after 0.5 hrs by 6 Hz psychomotor test; format: functional
[2] = Neurotoxicity in Sprague-Dawley rat at 100 mg/kg, ip measured after 2 hrs by rotarod test; format: toxicity, organism-based; details: Sprague-Dawley, in vivo
In short: (§1)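 Rat neurotoxicity after i.p. or p.o. dosing was scored as animals impaired / animals tested at each time point. For p.o. dosing, TD50 was obtained by probit analysis.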

Mus musculus [3] = assay: Anticonvulsant activity in CF-1 mouse model of subcutaneous pentylenetetrazole-induced seizure assessed as reduction in convulsions at 30 mg/kg, ip measured at 4 hrs post dose; format: functional, organism-based
In short: (§2)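 Mice dosed i.p., then given pentylenetetrazole 85 mg/kg in 0.9% NaCl s.c. into the posterior midline of the neck. Seizures watched for at least 30 min. Scored as protected / tested at 0.5 and 4 h.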

[4] = Neurotoxicity in CF-1 mouse at 100 mg/kg, ip measured after 0.5 hrs by rotarod test; format: toxicity, organism-based; details: in vivo
In short: (§3)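 Mice dosed i.p. were placed on a 1 in. knurled rod turning at 6 rpm. Toxicity was scored as failure to keep balance for at least 1 min, i.e. falling off three or more times. Results are reported as animals showing toxicity / animals tested at each time point.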

Mus musculus [5] = assay: Anticonvulsant activity in CF-1 mouse model of maximal electroshock-induced seizure assessed as suppression of tonic hind limb extension at 100 mg/kg, ip measured at 4 hrs post dose; format: functional, organism-based
In short: (§4)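 Mice dosed i.p. and given maximal electroshock at 50 mA. Read-out is protection, reported as number protected / number tested at 0.25, 0.5, 1 and 4 h after dosing.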

Mus musculus [6] = assay: Anticonvulsant activity in CF-1 mouse model of subcutaneous pentylenetetrazole-induced seizure assessed as reduction in convulsions at 300 mg/kg, ip measured at 0.5 hrs post dose; format: functional, organism-based; in short: as §2
Mus musculus [7] = assay: Anticonvulsant activity in CF-1 mouse model of maximal electroshock-induced seizure assessed as suppression of tonic hind limb extension at 30 mg/kg, ip measured at 0.5 hrs post dose; format: functional, organism-based; in short: as §4
Mus musculus [8] = assay: Anticonvulsant activity in CF-1 mouse model of maximal electroshock-induced seizure assessed as suppression of tonic hind limb extension at 30 mg/kg, ip measured at 4 hrs post dose; format: functional, organism-based; in short: as §4
[9] = Neurotoxicity in CF-1 mouse at 30 mg/kg, ip measured after 0.5 hrs by rotarod test; format: toxicity, organism-based; details: in vivo; in short: as §3
[10] = Neurotoxicity in CF-1 mouse at 100 mg/kg, ip measured after 4 hrs by rotarod test; format: toxicity, organism-based; details: in vivo; in short: as §3
[11] = Neurotoxicity in Sprague-Dawley rat at 30 mg/kg, po measured after 0.25 hrs by rotarod test; format: toxicity, organism-based; details: in vivo; in short: as §1
Rattus norvegicus [12] = assay: Anticonvulsant activity in Sprague-Dawley rat model of maximal electroshock-induced seizure assessed as suppression of tonic hind limb extension at 30 mg/kg, po measured at 0.25 hrs post dose; format: functional, organism-based
In short: (§5)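 Rats given 30 mg/kg p.o. and tested by maximal electroshock at 150 mA. Scored as number protected / number tested (4 per group) at 0.25, 0.5, 1, 2 and 4 h after dosing.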

Mus musculus [13] = assay: Anticonvulsant activity in CF-1 mouse model of maximal electroshock-induced seizure assessed as suppression of tonic hind limb extension at 100 mg/kg, ip measured at 0.5 hrs post dose; format: functional, organism-based; in short: as §4
Rattus norvegicus [14] = assay: Anticonvulsant activity in Sprague-Dawley rat model of maximal electroshock-induced seizure assessed as suppression of tonic hind limb extension at 30 mg/kg, po measured at 0.5 hrs post dose; format: functional, organism-based; in short: as §5
Mus musculus [15] = assay: Anticonvulsant activity in CF-1 mouse model of maximal electroshock-induced seizure assessed as suppression of tonic hind limb extension at 300 mg/kg, ip measured at 0.5 hrs post dose; format: functional, organism-based; in short: as §4
Mus musculus [16] = assay: Anticonvulsant activity in CF-1 mouse model of subcutaneous pentylenetetrazole-induced seizure assessed as reduction in convulsions at 100 mg/kg, ip measured at 0.5 hrs post dose; format: functional, organism-based; in short: as §2
Rattus norvegicus [17] = assay: Anticonvulsant activity in Sprague-Dawley rat model of maximal electroshock-induced seizure assessed as suppression of tonic hind limb extension at 30 mg/kg, po measured at 2 hrs post dose; format: functional, organism-based; in short: as §5
Mus musculus [18] = assay: Anticonvulsant activity in CF-1 mouse model of subcutaneous pentylenetetrazole-induced seizure assessed as reduction in convulsions at 100 mg/kg, ip measured at 4 hrs post dose; format: functional, organism-based; in short: as §2
Mus musculus [19] = assay: Anticonvulsant activity in CF-1 mouse model of subcutaneous pentylenetetrazole-induced seizure assessed as reduction in convulsions at 30 mg/kg, ip measured at 0.5 hrs post dose; format: functional, organism-based; in short: as §2
[20] = Neurotoxicity in Sprague-Dawley rat at 30 mg/kg, po measured after 0.5 hrs by rotarod test; format: toxicity, organism-based; details: in vivo; in short: as §1
Rattus norvegicus [21] = assay: Anticonvulsant activity in Sprague-Dawley rat model of maximal electroshock-induced seizure assessed as suppression of tonic hind limb extension at 30 mg/kg, po measured at 1 hr post dose; format: functional, organism-based; in short: as §5
Mus musculus [22] = assay: Anticonvulsant activity in CF-1 mouse model of subcutaneous pentylenetetrazole-induced seizure assessed as reduction in convulsions at 300 mg/kg, ip measured at 4 hrs post dose; format: functional, organism-based; in short: as §2
[23] = Neurotoxicity in Sprague-Dawley rat at 30 mg/kg, po measured after 1 hr by rotarod test; format: toxicity, organism-based; details: in vivo; in short: as §1
Mus musculus [24] = assay: Anticonvulsant activity in CF-1 mouse model of maximal electroshock-induced seizure assessed as suppression of tonic hind limb extension at 300 mg/kg, ip measured at 4 hrs post dose; format: functional, organism-based; in short: as §4
[25] = Neurotoxicity in Sprague-Dawley rat at 30 mg/kg, po measured after 4 hrs by rotarod test; format: toxicity, organism-based; details: in vivo; in short: as §1
[26] = Neurotoxicity in CF-1 mouse at 100 mg/kg, ip measured after 1 hr by rotarod test; format: toxicity, organism-based; details: in vivo; in short: as §3
[27] = Neurotoxicity in Sprague-Dawley rat at 30 mg/kg, po measured after 2 hrs by rotarod test; format: toxicity, organism-based; details: in vivo; in short: as §1
[28] = Neurotoxicity in CF-1 mouse at 300 mg/kg, ip measured after 4 hrs by rotarod test; format: toxicity, organism-based; details: in vivo; in short: as §3
[29] = Neurotoxicity in CF-1 mouse at 300 mg/kg, ip measured after 0.5 hrs by rotarod test; format: toxicity, organism-based; details: in vivo; in short: as §3
[30] = Neurotoxicity in CF-1 mouse at 30 mg/kg, ip measured after 4 hrs by rotarod test; format: toxicity, organism-based; details: in vivo; in short: as §3
Mus musculus [31] = assay: Anticonvulsant activity in CF-1 mouse model of maximal electroshock-induced seizure assessed as suppression of tonic hind limb extension at 100 mg/kg, ip measured at 1 hr post dose; format: functional, organism-based; in short: as §4
Mus musculus [32] = assay: Anticonvulsant activity in CF-1 mouse assessed as protection against 44 mA current-induced seizure at 100 mg/kg, ip after 2 hrs by 6 Hz psychomotor test; format: functional, organism-based
In short: (§6)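 Mice dosed i.p. (30, 100, 300 mg/kg; one line at 120 mg/kg read at 15 min). Corneal stimulation at 6 Hz, 44 mA for 3 s from a constant-current device induces a psychomotor seizure with stunned posture, forelimb automatisms, clonus, vibrissae twitching and Straub tail. Scored as number of animals protected / number tested (4 per group) at 0.5 and 2 h.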

Mus musculus [33] = assay: Anticonvulsant activity in CF-1 mouse model of maximal electroshock-induced seizure assessed as suppression of tonic hind limb extension at 30 mg/kg, ip measured at 2 hrs post dose; format: functional, organism-based
Mus musculus [34] = assay: Anticonvulsant activity in CF-1 mouse assessed as protection against 44 mA current-induced seizure at 300 mg/kg, ip after 0.5 hrs by 6 Hz psychomotor test; format: functional, organism-based; in short: as §6
Mus musculus [35] = assay: Anticonvulsant activity in CF-1 mouse assessed as protection against 44 mA current-induced seizure at 100 mg/kg, ip after 0.5 hrs by 6 Hz psychomotor test; format: functional, organism-based; in short: as §6
Mus musculus [36] = assay: Anticonvulsant activity in CF-1 mouse assessed as protection against 44 mA current-induced seizure at 30 mg/kg, ip after 2 hrs by 6 Hz psychomotor test; format: functional, organism-based; in short: as §6
Mus musculus [37] = assay: Anticonvulsant activity in CF-1 mouse assessed as protection against 44 mA current-induced seizure at 30 mg/kg, ip after 0.5 hrs by 6 Hz psychomotor test; format: functional, organism-based; in short: as §6
[38] = Neurotoxicity in CF-1 mouse at 100 mg/kg, ip measured after 2 hrs by rotarod test; format: toxicity, organism-based; details: in vivo; in short: as §3
Mus musculus [39] = assay: Anticonvulsant activity in CF-1 mouse model of maximal electroshock-induced seizure assessed as suppression of tonic hind limb extension at 100 mg/kg, ip measured at 2 hrs post dose; format: functional, organism-based
[40] = Neurotoxicity in CF-1 mouse at 30 mg/kg, ip measured after 2 hrs by rotarod test; format: toxicity, organism-based; details: in vivo; in short: as §3
[41] = Neurotoxicity in CF-1 mouse at 300 mg/kg, ip measured after 2 hrs by rotarod test; format: toxicity, organism-based; details: in vivo; in short: as §3
Mus musculus [42] = assay: Anticonvulsant activity in ip dosed CF-1 mouse model of subcutaneous pentylenetetrazole-induced seizure assessed as time required for reduction in convulsions; format: functional
In short: (§7)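 Mice given test compound i.p.; pentylenetetrazole 85 mg kg⁻¹ in 0.9% NaCl injected subcutaneously into posterior midline of neck. Seizures observed for at least 30 min. Protected = no fore and/or hind limb clonus, jaw chomping or vibrissae twitching (3 to 5 s). Screening doses 30, 100, 300 mg kg⁻¹; read at 0.25, 0.5, 1.0, 4.0 h; scored as protected/tested.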

Mus musculus [43] = assay: Anticonvulsant activity in ip dosed CF-1 mouse model of subcutaneous pentylenetetrazole-induced seizure assessed as reduction in convulsions; format: functional; in short: as §7
Mus musculus [44] = assay: Anticonvulsant activity in CF-1 mouse assessed as protection against 44 mA current-induced seizure at 300 mg/kg, ip after 2 hrs by 6 Hz psychomotor test; format: functional, organism-based; in short: as §6

NC(=O)N1c2ccccc2C=Cc2ccccc21 [CARBAMAZEPINE]
%max (Mus musculus [1]): 75% | TD50 at 2 h [2]: 364 mg/kg

Cc1cccc(C)c1OCC(=O)NCC(C)O (configuration not stated)
Activity (Mus musculus [3]): inactive | Activity [4]: Non-Toxic | Activity (Mus musculus [5]): inactive | Activity (Mus musculus [6]): inactive | Activity (Mus musculus [7]): inactive | Activity (Mus musculus [8]): inactive | Activity [9]: Non-Toxic | Activity [10]: Non-Toxic | Activity [11]: Non-Toxic | Activity (Rattus norvegicus [12]): inactive | Activity (Mus musculus [13]): inactive | Activity (Rattus norvegicus [14]): inactive | Activity (Mus musculus [15]): Active | Activity (Mus musculus [16]): inactive | Activity (Rattus norvegicus [17]): inactive | Activity (Mus musculus [18]): inactive | Activity (Mus musculus [19]): inactive | Activity [20]: Non-Toxic | Activity (Rattus norvegicus [21]): inactive | Activity (Mus musculus [22]): inactive | Activity [23]: Non-Toxic | Activity (Mus musculus [24]): inactive | Activity [25]: Non-Toxic | Activity [26]: Non-Toxic | Activity [27]: Non-Toxic | Activity [28]: Non-Toxic | Activity [29]: Toxic | Activity [30]: Non-Toxic | Activity (Mus musculus [31]): inactive

Cc1cccc(C)c1OCC(=O)N[C@H]1CC[C@H](OC(=O)COc2c(C)cccc2C)CC1
Activity [4]: Non-Toxic | Activity (Mus musculus [32]): inactive | Activity (Mus musculus [7]): inactive | Activity (Mus musculus [33]): inactive | Activity [9]: Non-Toxic | Activity (Mus musculus [34]): inactive | Activity (Mus musculus [35]): inactive | Activity (Mus musculus [15]): inactive | Activity (Mus musculus [36]): inactive | Activity (Mus musculus [37]): inactive | Activity [38]: Non-Toxic | Activity (Mus musculus [39]): inactive | Activity [29]: Non-Toxic | Activity [40]: Non-Toxic | Activity [41]: Non-Toxic

CC(=O)[C@H]1CC[C@H]2[C@@H]3CC[C@H]4C[C@H](O)CC[C@]4(C)[C@H]3CC[C@]12C [BREXANOLONE]
Time (Mus musculus [42]): 0.17 h | ED50 (Mus musculus [43]): 13.7 mg/kg

Cc1cccc(OCC(=O)N[C@H]2CC[C@H](O)CC2)c1C
Activity [4]: Non-Toxic | Activity (Mus musculus [32]): inactive | Activity (Mus musculus [7]): inactive | Activity (Mus musculus [33]): inactive | Activity [9]: Non-Toxic | Activity (Mus musculus [44]): Active | Activity (Mus musculus [13]): inactive | Activity (Mus musculus [15]): Active | Activity (Mus musculus [36]): inactive | Activity (Mus musculus [37]): inactive | Activity [38]: Non-Toxic | Activity (Mus musculus [39]): inactive | Activity [40]: Non-Toxic | Activity [41]: Non-Toxic
